Results from ChEMBL document CHEMBL4732170, “Discovery of Small-Molecule Antagonists of the PWWP Domain of NSD2” (J Med Chem, 2021).
The source made the active and inactive calls. The rule behind the calls is not given here.

Experiments:
[1] = target: T1, Zinc finger MYND domain-containing protein 11 (Homo sapiens) (UniProt Q15326); assay: Binding affinity to ZMYND11 PWWP1 domain (unknown origin) assessed as aggregation temperature at 400 uM by heating at 25 to 85 degC by differential static light scattering method
T1 sequence (whole entry): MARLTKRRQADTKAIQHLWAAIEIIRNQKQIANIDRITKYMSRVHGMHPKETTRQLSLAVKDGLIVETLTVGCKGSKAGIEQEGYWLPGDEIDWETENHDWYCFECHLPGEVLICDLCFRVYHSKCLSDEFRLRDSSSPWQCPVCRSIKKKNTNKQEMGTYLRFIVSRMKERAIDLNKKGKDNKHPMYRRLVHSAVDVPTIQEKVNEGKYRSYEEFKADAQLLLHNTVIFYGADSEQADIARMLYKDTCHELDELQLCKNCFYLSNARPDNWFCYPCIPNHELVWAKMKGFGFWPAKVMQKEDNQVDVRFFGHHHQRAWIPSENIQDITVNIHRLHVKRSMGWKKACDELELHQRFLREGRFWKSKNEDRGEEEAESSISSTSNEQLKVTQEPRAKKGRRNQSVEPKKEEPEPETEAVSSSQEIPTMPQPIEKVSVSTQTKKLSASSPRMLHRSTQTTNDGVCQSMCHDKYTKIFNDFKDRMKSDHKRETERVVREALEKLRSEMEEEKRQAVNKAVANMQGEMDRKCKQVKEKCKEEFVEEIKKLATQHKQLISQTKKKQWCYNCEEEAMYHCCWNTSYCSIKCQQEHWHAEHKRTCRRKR

[2] = target: T2, Histone-lysine N-methyltransferase NSD2 (Homo sapiens, UniProt O96028); assay: Binding affinity to NSD2 PWWP1 domain (unknown origin) assessed as dissociation constant by isothermal titration calorimetric analysis
T2 sequence (O96028 whole entry): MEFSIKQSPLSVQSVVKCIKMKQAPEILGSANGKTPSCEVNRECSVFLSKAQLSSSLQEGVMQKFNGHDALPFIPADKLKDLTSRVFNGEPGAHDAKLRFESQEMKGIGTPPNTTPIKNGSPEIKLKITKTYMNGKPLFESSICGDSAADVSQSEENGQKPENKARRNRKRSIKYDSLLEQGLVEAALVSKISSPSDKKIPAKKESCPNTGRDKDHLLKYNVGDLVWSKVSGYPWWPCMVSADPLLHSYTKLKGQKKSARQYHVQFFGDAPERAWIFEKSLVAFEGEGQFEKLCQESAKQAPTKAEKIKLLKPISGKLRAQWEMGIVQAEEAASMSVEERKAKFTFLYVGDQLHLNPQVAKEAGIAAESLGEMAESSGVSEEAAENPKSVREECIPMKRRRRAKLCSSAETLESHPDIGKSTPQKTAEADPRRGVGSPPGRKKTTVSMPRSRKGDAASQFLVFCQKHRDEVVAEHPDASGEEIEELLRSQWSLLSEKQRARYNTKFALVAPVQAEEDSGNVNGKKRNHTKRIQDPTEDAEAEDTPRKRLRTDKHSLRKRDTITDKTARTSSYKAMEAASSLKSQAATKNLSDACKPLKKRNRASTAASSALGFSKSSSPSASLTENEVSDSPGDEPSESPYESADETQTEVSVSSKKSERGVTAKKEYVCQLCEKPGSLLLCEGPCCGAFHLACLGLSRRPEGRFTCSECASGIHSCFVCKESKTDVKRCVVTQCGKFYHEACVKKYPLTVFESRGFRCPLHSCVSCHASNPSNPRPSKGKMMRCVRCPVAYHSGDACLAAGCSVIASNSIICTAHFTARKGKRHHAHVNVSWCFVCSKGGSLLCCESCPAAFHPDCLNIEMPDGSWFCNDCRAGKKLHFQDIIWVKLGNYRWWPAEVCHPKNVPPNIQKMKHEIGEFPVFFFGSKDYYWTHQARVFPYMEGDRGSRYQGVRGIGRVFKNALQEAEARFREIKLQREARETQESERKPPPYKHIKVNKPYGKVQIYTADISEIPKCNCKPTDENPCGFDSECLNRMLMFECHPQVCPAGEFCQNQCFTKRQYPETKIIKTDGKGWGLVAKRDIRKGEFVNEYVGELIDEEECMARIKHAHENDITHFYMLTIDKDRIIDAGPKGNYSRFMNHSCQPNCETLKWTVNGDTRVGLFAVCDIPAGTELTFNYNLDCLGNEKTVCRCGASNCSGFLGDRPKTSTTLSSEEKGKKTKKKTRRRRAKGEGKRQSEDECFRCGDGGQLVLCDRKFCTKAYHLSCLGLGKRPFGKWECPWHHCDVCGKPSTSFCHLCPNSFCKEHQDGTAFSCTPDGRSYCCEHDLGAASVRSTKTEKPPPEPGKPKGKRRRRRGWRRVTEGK
Procedure, shortened: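 Reverse ITC: purified NSD2-PWWP1 (aa 211-350, human, E. coli-expressed, His-tag removed) dialyzed into 20 mM Tris pH 7.5, 100 mM NaCl. Protein at 1 mM titrated into cell holding 40 μM ligand, 1% DMSO in both. Twelve 4 μL injections at 25 °C. Kd from one-binding-site model fit.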

[3] = target: T3, Histone-lysine N-methyltransferase NSD2 (Homo sapiens) (UniProt O96028); settings: filed as antagonist, dose 400.0 µM
T3 sequence (whole entry): T2 sequence (O96028 whole entry)

N#Cc1ccc(C(C(N)=O)N2CCC2c2ccc(Cl)cc2)cc1 (stereo not drawn)
Activity [1]: inactive | Kd [2]: 8.9 µM | deltaT [3]: 3.9 °C
